Columns and labels:
[1] = target: T1, h-NTPDase2 (Homo sapiens, UniProt Q9Y5L3); test: h-NTPDase activity assay; format: biochemical; details: for inhibition at 100 µM: read-out: % Inhibition h-NTPDase2
T1 sequence (Q9Y5L3 1-495): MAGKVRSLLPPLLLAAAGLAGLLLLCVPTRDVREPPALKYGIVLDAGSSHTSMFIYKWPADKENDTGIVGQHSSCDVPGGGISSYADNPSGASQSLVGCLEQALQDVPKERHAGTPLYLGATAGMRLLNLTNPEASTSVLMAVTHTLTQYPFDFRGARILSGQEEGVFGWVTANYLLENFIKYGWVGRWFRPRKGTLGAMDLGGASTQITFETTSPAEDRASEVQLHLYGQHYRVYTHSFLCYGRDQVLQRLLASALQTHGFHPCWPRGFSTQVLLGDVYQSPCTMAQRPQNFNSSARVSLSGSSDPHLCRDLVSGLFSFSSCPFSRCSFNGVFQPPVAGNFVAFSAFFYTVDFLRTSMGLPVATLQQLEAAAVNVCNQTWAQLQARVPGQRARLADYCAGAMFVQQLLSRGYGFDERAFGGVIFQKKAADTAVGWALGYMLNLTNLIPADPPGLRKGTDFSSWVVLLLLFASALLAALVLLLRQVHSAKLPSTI

[2] = target: T2, h-NPP1 (Homo sapiens, UniProt P22413); test: h-NPP1 activity assay; format: biochemical; details: for inhibition at 100 µM: read-out: % Inhibition h-NPP1
T2 sequence (P22413 1-925): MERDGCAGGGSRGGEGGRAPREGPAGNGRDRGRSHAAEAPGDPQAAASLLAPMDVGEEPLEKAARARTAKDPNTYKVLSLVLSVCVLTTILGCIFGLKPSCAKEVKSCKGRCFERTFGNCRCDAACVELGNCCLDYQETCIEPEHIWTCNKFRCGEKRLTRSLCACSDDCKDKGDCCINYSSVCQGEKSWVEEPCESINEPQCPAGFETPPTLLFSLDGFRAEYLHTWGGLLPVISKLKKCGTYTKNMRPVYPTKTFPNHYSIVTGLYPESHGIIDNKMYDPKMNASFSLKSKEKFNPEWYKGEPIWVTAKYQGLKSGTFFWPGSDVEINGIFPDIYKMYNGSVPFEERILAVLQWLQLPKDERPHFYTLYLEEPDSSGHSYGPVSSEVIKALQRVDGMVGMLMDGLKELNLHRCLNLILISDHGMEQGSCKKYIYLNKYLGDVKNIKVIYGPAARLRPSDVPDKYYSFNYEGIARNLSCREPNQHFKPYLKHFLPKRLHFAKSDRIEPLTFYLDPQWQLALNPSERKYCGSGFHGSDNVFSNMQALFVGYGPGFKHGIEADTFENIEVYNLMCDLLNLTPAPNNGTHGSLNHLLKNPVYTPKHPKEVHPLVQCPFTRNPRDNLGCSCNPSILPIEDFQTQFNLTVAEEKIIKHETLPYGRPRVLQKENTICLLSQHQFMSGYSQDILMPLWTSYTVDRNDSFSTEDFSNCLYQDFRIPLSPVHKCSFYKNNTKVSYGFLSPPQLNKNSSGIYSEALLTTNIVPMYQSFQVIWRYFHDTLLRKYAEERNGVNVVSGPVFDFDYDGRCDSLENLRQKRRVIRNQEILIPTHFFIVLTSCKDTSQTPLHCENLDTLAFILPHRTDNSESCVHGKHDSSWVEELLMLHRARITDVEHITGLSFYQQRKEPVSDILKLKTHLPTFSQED

[3] = MTT assay; format: cell-based, human; details: human, MCF-7 breast cancer cells, MCF-7, 100 μM; for cytotoxicity at 24 h, 100 µM: % Cytotoxicity ± SD; for viability at 24 h, 100 µM: % Viability
[4] = target: T3, h-NTPDase3 (Homo sapiens, UniProt O75355); test: h-NTPDase activity assay; format: biochemical; details: for inhibition at 100 µM: read-out: % Inhibition h-NTPDase3
T3 sequence (O75355 1-529): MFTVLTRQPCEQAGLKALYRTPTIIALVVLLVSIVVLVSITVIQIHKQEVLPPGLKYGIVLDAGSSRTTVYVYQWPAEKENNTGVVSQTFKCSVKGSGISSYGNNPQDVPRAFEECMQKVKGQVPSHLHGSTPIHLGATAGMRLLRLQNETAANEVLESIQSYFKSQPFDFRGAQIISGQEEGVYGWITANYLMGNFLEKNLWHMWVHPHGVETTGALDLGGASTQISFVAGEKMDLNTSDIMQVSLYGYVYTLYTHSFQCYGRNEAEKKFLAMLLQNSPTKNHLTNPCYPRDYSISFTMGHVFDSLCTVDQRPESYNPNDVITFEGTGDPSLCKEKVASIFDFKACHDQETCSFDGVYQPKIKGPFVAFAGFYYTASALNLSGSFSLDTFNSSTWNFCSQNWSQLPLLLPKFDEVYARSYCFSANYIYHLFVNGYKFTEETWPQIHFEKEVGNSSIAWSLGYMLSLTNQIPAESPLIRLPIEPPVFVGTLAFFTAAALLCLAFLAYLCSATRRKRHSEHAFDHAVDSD
Method in brief: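 Human NTPDase1, -2, -3 or -8 came from COS-7 cells transfected with plasmids via Lipofectamine, harvested at 44–48 h, sonicated and cleared of nuclei, with protein measured by Bradford. Enzyme per well was 12, 37, 43 or 63 ng respectively. Compound (0.1 mM final) was pre-incubated 10 min at 37 °C in 50 mM Tris–HCl, 5 mM CaCl2, pH 7.4. The reaction was started with ATP (100 µM), run 15 min, and stopped with malachite green; Pi was read at 630 nm.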

[5] = target: T4, h-e5’NT (Homo sapiens, UniProt P21589); test: h-e5’NT activity assay; format: biochemical; details: for inhibition at 100 µM: read-out: % Inhibition h-e5’NT
T4 sequence (P21589 27-574): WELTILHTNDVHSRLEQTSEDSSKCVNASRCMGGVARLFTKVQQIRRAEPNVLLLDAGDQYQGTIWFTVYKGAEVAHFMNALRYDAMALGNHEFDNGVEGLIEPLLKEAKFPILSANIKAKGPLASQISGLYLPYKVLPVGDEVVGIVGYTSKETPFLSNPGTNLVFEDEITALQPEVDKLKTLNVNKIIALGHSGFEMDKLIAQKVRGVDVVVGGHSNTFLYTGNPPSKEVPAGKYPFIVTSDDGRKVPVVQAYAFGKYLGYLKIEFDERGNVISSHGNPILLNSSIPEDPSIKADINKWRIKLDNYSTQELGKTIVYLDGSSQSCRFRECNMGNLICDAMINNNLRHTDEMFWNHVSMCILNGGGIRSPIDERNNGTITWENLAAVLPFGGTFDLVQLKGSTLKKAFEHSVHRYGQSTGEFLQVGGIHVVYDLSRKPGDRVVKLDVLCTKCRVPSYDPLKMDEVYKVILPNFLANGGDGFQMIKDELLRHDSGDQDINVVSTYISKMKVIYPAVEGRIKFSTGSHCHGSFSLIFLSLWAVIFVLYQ
Method in brief: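 Human ecto-5′-nucleotidase from transfected COS-7 cells was pre-incubated 10 min at 37 °C with compound (0.1 mM final) in 50 mM Tris–HCl with MgCl₂ and CaCl₂, pH 7.4. The reaction was started with AMP (2 mM solution as added) and run 20 min at 37 °C. Released phosphate was detected with malachite green at 630 nm, in triplicate.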

| Compound | inhibition at 100 µM [1] [%] | inhibition at 100 µM [2] [%] | cytotoxicity at 24 h, 100 µM [3] [%] | viability at 24 h, 100 µM [3] [%] | IC50 [4] [nM] | inhibition at 100 µM [4] [%] | inhibition at 100 µM [5] [%] | IC50 [1] [nM] | IC50 [5] [nM] | IC50 [2] [nM] |
| --- | --- | --- | --- | --- | --- | --- | --- | --- | --- | --- |
| O=C(NCc1ccc(F)cc1)c1ccc2ncccc2c1 [Compound 4b, N-(4-fluorobenzyl)quinoline-6-carboxamide] | 26.2 | 44.8 | 25.1 ± 6.08 | 74.9 | 350 ± 170 | 67.8 | 37 | – | – | – |
| Cc1ccc(CNC(=O)c2ccc3ncccc3c2)cc1 [Compound 4c, N-(4-methylbenzyl)quinoline-6-carboxamide] | 68.4 | 45.2 | 42.2 ± 0.81 | 57.8 | 670 ± 270 | 78.4 | 50.7 | 6390 ± 1070 | 190 ± 10 | – |
| O=C(Nc1c(F)cccc1F)c1ccc2ncccc2c1 [Compound 4d, N-(2,6 difluorophenyl)quinoline-6-carboxamide] | 80.1 | 54.5 | 48 ± 12.7 | 52 | 820 ± 70 | 58.4 | 35.6 | 920 ± 170 | – | 730 ± 90 |
| O=C(Nc1ccc(F)cc1F)c1ccc2ncccc2c1 [Compound 4e, N-(2,4 difluorophenyl)quinoline-6-carboxamide] | 36.4 | 34.6 | 14.6 ± 2.48 | 85.4 | – | 40.2 | 66.9 | – | 540 ± 90 | – |
| O=C(Nc1ccccn1)c1ccc2ncccc2c1 [Compound 4g, N-(pyridin-2-yl)quinoline-6-carboxamide] | 33.9 | 43.7 | 47.4 ± 1.8 | 52.6 | 320 ± 50 | 81.7 | 82 | – | 340 ± 70 | – |
| O=C(Nc1ccccc1I)c1ccc2ncccc2c1 [Compound 4h, N-(2-iodophenyl)quinoline-6-carboxamide] | 28.3 | 33.9 | 49.7 ± 2.17 | 50.3 | 880 ± 290 | 85 | 87 | – | 390 ± 100 | – |
| O=C(Nc1ccc(I)cc1)c1ccc2ncccc2c1 [Compound 4k, N-(4-Iodophenyl)quinoline-6-carboxamide] | 18.6 | 67.7 | 56.9 ± 16.9 | 43 to 45 | – | 38.5 | 28.4 | – | – | 110 ± 20 |
| Cc1ccc(F)cc1NC(=O)c1ccc2ncccc2c1 [Compound 4l, N-(5-fluoro 2-methylphenyl)quinoline-6-carboxamide] | 41.2 | 29.4 | 39.5 ± 15.5 | 60.5 | – | 36.1 | 61 | – | 470 ± 260 | – |

— PMC13022283 (Scientific Reports, 2026)
